Assay results: ChEMBL document CHEMBL4706596, “Synthesis, biological evaluation, in silico modeling and crystallization of novel small monocationic molecules with potent antiproliferative activity by dual mechanism” (Eur J Med Chem, 2020)

Columns and labels:
RS4-11 [1] = assay: Antiproliferative activity against human RS4-11 cells assessed as inhibition of cell proliferation; assay type: functional
How it was run: (§1)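 Cells seeded at 8 × 10³/well and held 18 h at 37 °C, 5% CO₂. Medium then replaced with compound at several concentrations for 72 h at 37 °C, followed by MTT viability read-out. GI50 is taken against cells given the maximum DMSO (0.25%), which is set as 100% viability. Dose-response curves come from at least three independent experiments run in triplicate and are reported as mean ± SE.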

HeLa [2] = assay: Antiproliferative activity against human HeLa cells assessed as inhibition of cell proliferation; assay type: functional; how it was run: as §1
CCRF-CEM [3] = assay: Antiproliferative activity against human CCRF-CEM cells assessed as inhibition of cell proliferation; assay type: functional; how it was run: as §1
HT-29 [4] = assay: Antiproliferative activity against human HT-29 cells assessed as inhibition of cell proliferation; assay type: functional; how it was run: as §1
[5] = Inhibition of [methyl-14C]choline uptake in human HT-29 cells at 10 uM incubated for 10 mins followed by removal of medium containing compound and subsequent addition of [methyl-14C]choline measured after 5 mins relative to control; assay type: functional; conditions: HT-29, 10 min
How it was run: (§2)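 Cells at 200,000/well were incubated for 10 min at 37 °C in medium with or without CKα1 inhibitor. The medium was then removed and cells were exposed to [methyl-¹⁴C]choline (31 Ci/mol) for 5 min at 37 °C. Uptake was stopped by aspiration and two ice-cold PBS washes containing choline. Inhibition is expressed as % of untreated control.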

[6] = Inhibition of [methyl-14C]choline uptake in human HT-29 cells at 30 uM incubated for 10 mins followed by removal of medium containing compound and subsequent addition of [methyl-14C]choline measured after 5 mins relative to control; assay type: functional; conditions: HT-29, 10 min; how it was run: as §2
Homo sapiens = species: Homo sapiens; assay: Selectivity index, ratio of Kd for human CKbeta to Kd for human CKalpha1
Choline kinase alpha [7] = target: T1, Choline kinase alpha (Homo sapiens, UniProt P35790); assay: Inhibition of human CKalpha1 assessed as reduction in 14C incorporation from [methyl-14C]choline to […] using [methyl-14C]choline as substrate preincubated for 5 mins in presence of ATP and MgCl2 followed by substrate addition and measured after 10 mins by liquid scintillation counting method relative to control
How it was run: (§3)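 Purified human CKα1 (20 ng) in 100 mM Tris pH 8.5 with 10 mM MgCl₂ and 10 mM ATP, DMSO ≤0.1%, was preincubated 5 min at 37 °C. Reaction was started with 1 mM [methyl-¹⁴C]choline (4500 dpm/nmol), run 10 min at 37 °C and stopped in boiling water. Product was separated by silica TLC, scraped and scintillation-counted against DMSO controls. At least three experiments were run; IC50 was obtained from sigmoidal dose-response fits.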
Target sequence in this assay (P35790 whole entry): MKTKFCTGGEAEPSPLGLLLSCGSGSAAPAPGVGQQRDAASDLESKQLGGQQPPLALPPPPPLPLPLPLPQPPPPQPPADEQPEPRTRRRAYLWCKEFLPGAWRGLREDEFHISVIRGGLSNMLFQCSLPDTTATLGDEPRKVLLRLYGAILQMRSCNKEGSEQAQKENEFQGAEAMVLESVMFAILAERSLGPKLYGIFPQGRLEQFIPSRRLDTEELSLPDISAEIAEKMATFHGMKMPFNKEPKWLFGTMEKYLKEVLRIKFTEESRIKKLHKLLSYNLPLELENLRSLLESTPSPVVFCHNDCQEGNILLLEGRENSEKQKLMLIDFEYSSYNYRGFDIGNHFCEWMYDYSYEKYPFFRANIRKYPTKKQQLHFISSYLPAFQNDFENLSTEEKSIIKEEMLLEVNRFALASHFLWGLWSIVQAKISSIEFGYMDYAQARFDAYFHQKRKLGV

[8] = Inhibition of [methyl-14C]choline uptake in human HepG2 cells at 30 uM incubated for 10 mins followed by removal of medium containing compound and subsequent addition of [methyl-14C]choline measured after 5 mins relative to control; assay type: functional; conditions: HepG2, 10 min; how it was run: as §2
[9] = Inhibition of [methyl-14C]choline uptake in human HepG2 cells at 10 uM incubated for 10 mins followed by removal of medium containing compound and subsequent addition of [methyl-14C]choline measured after 5 mins relative to control; assay type: functional; conditions: HepG2, 10 min; how it was run: as §2
CCRF-CEM [10] = assay: Antiproliferative activity against human CCRF-CEM cells assessed as inhibition of cell proliferation incubated for 72 hrs by MTT assay; assay type: functional; how it was run: as §1
HT-29 [11] = assay: Antiproliferative activity against human HT-29 cells assessed as inhibition of cell proliferation incubated for 72 hrs by MTT assay; assay type: functional; how it was run: as §1
[12] = target: Choline/ethanolamine kinase (Homo sapiens, UniProt Q9Y259); assay: Binding affinity to human CKbeta assessed as dissociation constant by spectroflurometry
Choline/ethanolamine kinase, sequence (Q9Y259 whole entry): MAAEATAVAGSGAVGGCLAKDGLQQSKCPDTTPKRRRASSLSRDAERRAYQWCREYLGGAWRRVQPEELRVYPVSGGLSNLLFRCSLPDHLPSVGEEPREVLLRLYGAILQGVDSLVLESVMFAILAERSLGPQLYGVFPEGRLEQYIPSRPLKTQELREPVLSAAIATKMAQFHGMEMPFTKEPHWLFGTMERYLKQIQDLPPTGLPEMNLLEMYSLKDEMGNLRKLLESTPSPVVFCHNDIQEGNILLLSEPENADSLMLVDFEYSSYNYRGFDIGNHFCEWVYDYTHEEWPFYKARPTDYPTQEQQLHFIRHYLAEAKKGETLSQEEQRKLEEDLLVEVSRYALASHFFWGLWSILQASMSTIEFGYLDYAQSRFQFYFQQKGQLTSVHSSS
How it was run: (§4)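 Purified human CK (cloned as reported earlier) at 1 µM was titrated with compound in 25 mM Tris, 150 mM NaCl, pH 7.5 at 25 °C. Compound ranges were 0.1–10 µM for CKα1 and 0.5–200 µM for CKβ. Tryptophan quenching was read with excitation at 280 nm, emission 300–400 nm and 5 nm slits. DMSO-matched controls were run, and Kd was fitted to a single-site model. Results are given as mean ± SD.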

Choline kinase alpha [13] = target: T1, Choline kinase alpha; assay: Binding affinity to human CKalpha1 assessed as dissociation constant by spectroflurometry; how it was run: as §4
Target sequence in this assay (P35790 whole entry): as the sequence (P35790 whole entry) above

Choline kinase alpha [14] = target: T1, Choline kinase alpha; assay: Inhibition of human CKalpha1 assessed as reduction in 14C incorporation from [methyl-14C]choline to […] at 30 uM using [methyl-14C]choline as substrate preincubated for 5 mins in presence of ATP and MgCl2 followed by substrate addition and measured after 10 mins by liquid scintillation counting method relative to control; conditions: time 15.0 min; how it was run: as §3
Target sequence in this assay (P35790 whole entry, looked up): as the sequence (P35790 whole entry) above

HeLa [15] = assay: Antiproliferative activity against human HeLa cells assessed as inhibition of cell proliferation incubated for 72 hrs by MTT assay; assay type: functional; how it was run: as §1
Choline kinase alpha [16] = target: T1, Choline kinase alpha; assay: Inhibition of human CKalpha1 assessed as reduction in 14C incorporation from [methyl-14C]choline to […] at 10 uM using [methyl-14C]choline as substrate preincubated for 5 mins in presence of ATP and MgCl2 followed by substrate addition and measured after 10 mins by liquid scintillation counting method relative to control; conditions: time 15.0 min; how it was run: as §3
Target sequence in this assay (P35790 whole entry, looked up): as the sequence (P35790 whole entry) above

RS4-11 [17] = assay: Antiproliferative activity against human RS4-11 cells assessed as inhibition of cell proliferation incubated for 72 hrs by MTT assay; assay type: functional; how it was run: as §1
HT-29 [18] = assay: Induction of cell cycle arrest in human HT-29 cells assessed as accumulation at G2/M phase at 2.5 uM incubated for 24 hrs by PI staining based flowcytometry analysis (reference value: 12.40 %); assay type: functional
HeLa [19] = assay: Induction of mitochondrial membrane potential loss in human HeLa cells by JC1 staining based flow cytometry analysis; conditions: dose 2.5-5 µM
HT-29 [20] = assay: Induction of cell cycle arrest in human HT-29 cells assessed as accumulation at S phase at 1 uM incubated for 24 hrs by PI staining based flowcytometry analysis (reference value: 27.40 %); assay type: functional
HT-29 [21] = assay: Induction of cell cycle arrest in human HT-29 cells assessed as accumulation at G2/M phase at 1 uM incubated for 24 hrs by PI staining based flowcytometry analysis (reference value: 12.40 %); assay type: functional
HT-29 [22] = assay: Induction of apoptosis in human HT-29 cells measured for 48 hrs by annexin V-FITC and PI staining based flowcytometry analysis; assay type: functional, cell-based; conditions: dose 2.5-5 µM
How it was run: (§5)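 Treated cells were collected at different times, dual-stained with annexin V-FITC (phosphatidylserine exposure) and propidium iodide (DNA), and analysed by bi-parametric flow cytometry.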

HT-29 [23] = assay: Induction of cell cycle arrest in human HT-29 cells assessed as accumulation at S phase at 2.5 uM incubated for 24 hrs by PI staining based flowcytometry analysis (reference value: 27.40 %); assay type: functional
HeLa [24] = assay: Induction of apoptosis in human HeLa cells measured for 48 hrs by annexin V-FITC and PI staining based flowcytometry analysis; assay type: functional, cell-based; conditions: dose 2.5-5 µM; how it was run: as §5
HT-29 [25] = assay: Induction of mitochondrial membrane potential loss in human HT-29 cells measured for 48 hrs by JC1 staining based flow cytometry analysis; assay type: functional, cell-based; conditions: dose 2.5-5 µM
How it was run: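 Cells were treated with compound, then stained with the fluorescent dye JC-1. Loss of mitochondrial membrane potential was monitored by flow cytometry.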

HT-29 [26] = assay: Induction of apoptosis in human HT-29 cells at 2.5 to 5 uM by annexin V-FITC and PI staining based flowcytometry analysis; assay type: functional, cell-based; conditions: dose 2.5-5 µM, time 24-48 hrs, TDE = time-dependent effect; how it was run: as §5
HT-29 [27] = assay: Induction of cell cycle arrest in human HT-29 cells assessed as accumulation at G0/G1 phase at 2.5 uM incubated for 24 hrs by PI staining based flowcytometry analysis (reference value: 60.20 %); assay type: functional
HeLa [28] = assay: Induction of cell cycle arrest in human HeLa cells assessed as accumulation at G2/M phase at 1 uM incubated for 24 hrs by PI staining based flowcytometry analysis (reference value: 10.7 %); assay type: functional
HeLa [29] = assay: Induction of apoptosis in human HeLa cells at 2.5 to 5 uM by annexin V-FITC and PI staining based flowcytometry analysis; assay type: functional, cell-based; conditions: dose 2.5-5 µM, time 24-48 hrs, TDE = time-dependent effect; how it was run: as §5
HeLa [30] = assay: Induction of cell cycle arrest in human HeLa cells assessed as accumulation at G0/G1 phase at 2.5 uM incubated for 24 hrs by PI staining based flowcytometry analysis (reference value: 57 %); assay type: functional
HeLa [31] = assay: Induction of cell cycle arrest in human HeLa cells assessed as accumulation at S phase at 2.5 uM incubated for 24 hrs by PI staining based flowcytometry analysis (reference value: 32.30 %); assay type: functional
HT-29 [32] = assay: Induction of cell cycle arrest in human HT-29 cells assessed as increase accumulation of G0/G1 phase incubated for 24 hrs by PI staining based flowcytometry analysis; conditions: dose 1-2.5 µM
HeLa [33] = assay: Induction of cell cycle arrest in human HeLa cells assessed as accumulation at G0/G1 phase at 1 uM incubated for 24 hrs by PI staining based flowcytometry analysis (reference value: 57 %); assay type: functional
HeLa [34] = assay: Induction of cell cycle arrest in human HeLa cells assessed as accumulation at S phase at 1 uM incubated for 24 hrs by PI staining based flowcytometry analysis (reference value: 32.30 %); assay type: functional
HT-29 [35] = assay: Induction of cell cycle arrest in human HT-29 cells assessed as accumulation at G0/G1 phase at 1 uM incubated for 24 hrs by PI staining based flowcytometry analysis (reference value: 60.20 %); assay type: functional
HeLa [36] = assay: Induction of cell cycle arrest in human HeLa cells assessed as accumulation at G2/M phase at 2.5 uM incubated for 24 hrs by PI staining based flowcytometry analysis (reference value: 10.70 %); assay type: functional

| SMILES | GI50 (RS4-11 [1]) | GI50 (HeLa [2]) | GI50 (CCRF-CEM [3]) | GI50 (HT-29 [4]) | inhibition at 10 µM [5] | inhibition at 30 µM [6] | Ratio (Homo sapiens) | IC50 (Choline kinase alpha [7]) | inhibition at 30 µM [8] | inhibition at 10 µM [9] | GI50 (CCRF-CEM [10]) | GI50 (HT-29 [11]) | Kd [12] | Kd (Choline kinase alpha [13]) | inhibition (Choline kinase alpha [14]) | GI50 (HeLa [15]) | inhibition (Choline kinase alpha [16]) | GI50 (RS4-11 [17]) | also measured |
| --- | --- | --- | --- | --- | --- | --- | --- | --- | --- | --- | --- | --- | --- | --- | --- | --- | --- | --- | --- |
| CN(c1ccccc1)c1cc[n+](Cc2ccc(-c3ccc(C[n+]4ccc(N(C)c5ccccc5)c5ccc(Cl)cc54)cc3)cc2)c2cc(Cl)ccc12 | 170 nM | 830 nM | 610 nM | 400 nM | – | – | – | – | – | – | – | – | – | – | – | – | – | – | – |
| CN(c1ccccc1)c1cc[n+](Cc2ccc(-c3ccccc3)cc2)c2cc(Cl)ccc12 | – | – | – | – | 85.5% | 93.3% | 108 | 12600 nM | 94.8% | 87.2% | 1700 nM | 850 nM | 20000 nM | 185 nM | 76% | 1700 nM | 38.6% | 1400 nM | – |
| Clc1ccc2c(N3CCCCCC3)cc[n+](Cc3ccc(-c4ccccc4)cc3)c2c1.[Br-] | – | – | – | – | 86.9% | 96.7% | 171 | 6740 nM | 95.5% | 88.2% | 150 nM | 90 nM | 63000 nM | 370 nM | 94.4% | 360 nM | 74.4% | 60 nM | Activity (HT-29 [18]): 7.9%; Activity (HeLa [19]): Dose-dependent effect; Activity (HT-29 [20]): 5.1%; Activity (HT-29 [21]): 6.9%; Activity (HT-29 [22]): Dose-dependent effect; Activity (HT-29 [23]): 5.8%; Activity (HeLa [24]): Dose-dependent effect; Activity (HT-29 [25]): Dose-dependent effect; Activity (HT-29 [26]): Tde; Activity (HT-29 [27]): 86.3%; Activity (HeLa [28]): 7.31%; Activity (HeLa [29]): Tde; Activity (HeLa [30]): 66.27%; Activity (HeLa [31]): 27.31%; Activity (HT-29 [32]): Dose-dependent effect; Activity (HeLa [33]): 67.47%; Activity (HeLa [34]): 25.23%; Activity (HT-29 [35]): 88%; Activity (HeLa [36]): 4.5% |
| CN(C)c1cc[n+](Cc2ccc(CCCCc3ccc(C[n+]4ccc(N(C)C)cc4)cc3)cc2)cc1 | 1000 nM | 1900 nM | 210 nM | 1900 nM | – | – | – | – | – | – | – | – | – | – | – | – | – | – | – |
